Screening data as filed in PubChem.
Shown are actives, neighbours in structure and some others; about 3.7% of the full set was active somewhere.
KCNQ1 act – potentiators or activators of KCNQ1 channel, primary screen, cell-based, thallium flux, high-throughput; 310,000 tested, 0.35% active; CHO-K1 KCNQ1, thallium flux FluxOR fluorescence; stronger effect = higher value; B-score at 10 µM;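 active = fluorescence ratio B-score, a plate-corrected score, at least three library SD, with initial intensity B-score within 5 SD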
Target sequence (P51787 whole entry, looked up): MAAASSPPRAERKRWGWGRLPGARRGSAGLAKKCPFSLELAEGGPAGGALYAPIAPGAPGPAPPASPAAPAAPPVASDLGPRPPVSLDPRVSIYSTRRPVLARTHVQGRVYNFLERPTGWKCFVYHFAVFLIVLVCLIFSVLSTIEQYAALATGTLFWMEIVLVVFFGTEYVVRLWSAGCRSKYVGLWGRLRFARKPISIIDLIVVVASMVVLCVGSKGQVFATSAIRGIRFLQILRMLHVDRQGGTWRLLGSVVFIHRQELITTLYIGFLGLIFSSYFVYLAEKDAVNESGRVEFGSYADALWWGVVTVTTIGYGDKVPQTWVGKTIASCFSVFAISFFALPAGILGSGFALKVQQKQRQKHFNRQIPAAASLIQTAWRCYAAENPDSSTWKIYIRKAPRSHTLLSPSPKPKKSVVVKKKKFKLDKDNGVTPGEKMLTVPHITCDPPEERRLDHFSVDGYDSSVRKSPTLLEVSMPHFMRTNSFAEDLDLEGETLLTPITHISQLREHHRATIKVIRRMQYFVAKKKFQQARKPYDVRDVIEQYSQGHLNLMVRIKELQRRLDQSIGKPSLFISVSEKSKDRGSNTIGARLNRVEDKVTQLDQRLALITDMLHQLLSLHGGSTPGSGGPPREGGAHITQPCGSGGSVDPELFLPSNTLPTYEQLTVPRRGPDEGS
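System: Stable KCNQ1 CHO-K1 line | Incubation: 90 min dye loading and 20 min compound exposure, both at room temperature | Measure: Ratio B score | Medium: Assay buffer for compound exposure, DMSO matched across wells | Compound dosing: Single-concentration screen | Probe or stimulus: K+/Tl+ depolarizing stimulus | Measured by: Kinetic FluxOR fluorescence, 10 s baseline plus 110 s post-stimulus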
KCNK3 inh – human KCNK3 channel inhibitors, primary screen, CHO cells, FluxOR thallium flux, B-score; FluxOR fluorescence; stronger effect = lower value; 340,000 tested, 0.84% active; B-score at 10 µM;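 active = B-score under library mean minus 4 SD, starting fluorescence ratio at most library mean plus 5 SD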;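 note: more negative B-score means stronger inhibition of thallium flux through KCNK3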
hERG rescue – hERG rescue from dofetilide block, primary screen, cell-based, CHO-hERG, FluxOR thallium flux, dofetilide IC70; Voltage-gated inwardly rectifying potassium channel KCNH2 (Homo sapiens), Q12809; dofetilide IC70 present; activation (rescue from dofetilide block), less the hit threshold, % at 10 µM; 310,000 tested, 0.51% active;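 active = activation above the mean of controls blocked by dofetilide plus 5 SD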;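 note: thallium influx through hERG after potassium depolarization seen as dye fluorescence rise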
Kir21 inh – inhibitors of mouse Kir2.1 inward-rectifier potassium channel; B-score at 10 µM; 310,000 tested, 0.85% active; HEK293-Kir2.1, FluxOR thallium flux fluorescence; stronger effect = lower value; Inward rectifier potassium channel 2 (Mus musculus), P35561;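 active = fluorescence ratio B-score at or below minus 3 SD of library scores, with starting-brightness B-score within 2 SD, cut at about -4.2 in these data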;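 note: channel flux triggered by added potassium and thallium sulfate stimulus; B-score of peak minus minimum fluorescence over baseline after thallium stimulus; more negative B-score means stronger Kir2.1 block with less thallium influx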
KCNQ1 block – inhibitors of human KCNQ1 channel, primary screen, cell-based, thallium flux, high-throughput | AID 2642, 2010 | CHO-K1 KCNQ1, FluxOR thallium flux fluorescence; stronger effect = higher value | 310,000 tested, 1.3% active | B-score at 10 µM;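 active = compounds whose thallium flux B-score, printed positive for inhibition, exceeds three library SD while starting fluorescence stays within three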;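 note: channel opened by potassium depolarization with thallium stimulus after 20 min compound exposure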
KCNK9 block – KCNK9 potassium channel inhibitors, primary screen, HEK293 cells, thallium flux; FluxOR thallium flux fluorescence; stronger effect = lower value; AID 488922, 2010; B-score at 10 µM; 310,000 tested, 1.2% active; Potassium channel subfamily K member 9 (Homo sapiens), Q9NPC2;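 active = ratio B-score over 3 SD below the library mean, with starting fluorescence within 5 SD of its mean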;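 note: negative B-score means less thallium flux so channel inhibition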
Of the large screens only hits and unclear results are named; the others gave an inactive call.

Cn1nc(C(F)(F)F)c2cc(NC(=O)OCc3ccc(C(C)(C)C)cc3)sc21	KCNQ1 block 7
COc1ccc(CN2CCc3c([nH]c4ccccc34)C2)cc1Br	Kir21 inh -4.3
CS(=O)(=O)N(CCc1ccccc1)CC(=O)Nc1ccc2c(c1)OCO2	KCNK9 block -7.9
Nc1nc(SCc2ccccc2)c2ncn(CCO)c2n1	none (no result: KCNQ1 act, hERG rescue, Kir21 inh, KCNQ1 block, KCNK9 block)
O=C(c1cccnc1)N1CCC(Oc2ccc(C(=O)N3CCCC(O)C3)cc2)CC1 (centres undefined)	none
COc1ccc(C(=O)c2ccc([N+](=O)[O-])cc2Cl)cc1	none
Cc1cc(C)nc(Sc2c(C)n[nH]c2C)n1	hERG rescue 5.1
Cc1ccc(NC(=O)c2cc(-c3ccccc3)nn2-c2ccccc2)c(Br)c1	none
Cc1ccc(NC(=O)COC(=O)C(CC(C)C)N2C(=O)C3CC=CCC3C2=O)c(C)c1 (centres undefined)	none
COc1cc(C(=O)Nc2cccc(S(=O)(=O)N3CCCC3)c2)cc(OC)c1C	KCNK9 block -7.7
O=C(NCC(O)c1ccccc1)c1ccc(Cl)c(S(=O)(=O)N2CCCC2)c1 (centres undefined)	none
O=c1c(-c2ccccc2)c[nH]n1-c1cccc([N+](=O)[O-])c1	KCNQ1 block 7
Nc1nonc1-n1nnc(C(=O)c2ccccc2)c1-c1ccccc1	none
CCCCC1(Cc2ccc([N+](=O)[O-])cc2)C(=O)N(c2ccccc2)N(c2ccccc2)C1=O	KCNQ1 block 8
C=CCn1c(-c2cc(-c3ccc(C)cc3)nc3ccccc23)n[nH]c1=S	hERG rescue 5.8
COc1ccc([N+](=O)[O-])cc1NC(=O)CCNC(=O)Cn1ccc2ccccc2c1=O	none
CCCCc1nc2ccccc2c(N)c1CCC (tested in a mixture with another compound)	Kir21 inh -8.3
COc1ccc(C(=O)NNC(=O)C(=O)Nc2ccc(C)cc2)cc1	KCNQ1 act 41, hERG rescue 15
O=Cc1ccc(-c2cc(Cl)ccc2Cl)[nH]1	KCNK9 block -6.7
CNc1nc(Nc2ccc(C(C)=O)cc2)nc(OC(C(F)(F)F)C(F)(F)F)n1	none
O=C(c1ccc(S(=O)(=O)N2CCCC2)cc1)N1CCN(c2cccc(Cl)c2)CC1	KCNQ1 act 9
c1ccc(Nc2nc(N3CCCCC3)nc(N3CCCCC3)n2)cc1	KCNQ1 block 9
COc1cccc(CNc2ccc(S(N)(=O)=O)cc2)c1OCc1ccccc1F	Kir21 inh -5.1
Nc1[nH]n2c(=O)c3c(nc2c1N=Nc1ccccc1)CCCC3	none
Cc1ccsc1C1Nc2ccccc2-c2nc3ccccc3n21 (centres undefined)	none
CC(C)NCCCCOc1ccccc1-c1ccccc1	Kir21 inh -5.6 (no result: KCNK3 inh)
COc1ccc(-c2noc(N3CCC(C(=O)NC(C)c4ccccc4)CC3)n2)cc1 (centres undefined)	none
C/C(=N\NC(=O)c1c[nH]c2ccccc12)c1ccccn1	none
CCOC(=O)c1cc2c(=O)n3ccccc3nc2n(CCCOC)c1=NC(=O)c1ccncc1	KCNQ1 act 15
Cc1ccc2nc(NC(=O)C3CCN(S(=O)(=O)c4cc([N+](=O)[O-])ccc4Cl)CC3)sc2c1	KCNQ1 block 9
CCCCNC(=O)NC1CCCC1	none
CC1(C)SC(=S)N(/N=C/c2cccnc2)C1N(O)C(=O)Nc1ccccc1 (centres undefined)	none
COc1ccc(S(=O)(=O)Nc2cc(S(=O)(=O)N3CCOCC3)ccc2OC)cc1	none (no result: KCNQ1 act, hERG rescue, Kir21 inh, KCNQ1 block, KCNK9 block)
c1ccc2c(c1)oc1c(N3CCOCC3)ncnc12	none
COc1cc(C=NO)nc(-c2ccccn2)c1	none (no result: KCNQ1 act, hERG rescue, Kir21 inh, KCNQ1 block, KCNK9 block)
O=C(OCc1nc2ccsc2c(=O)[nH]1)c1ccc(Cl)s1	none
O=C(Cn1cnc([N+](=O)[O-])n1)c1ccccc1	none
O=C(CCc1ccccc1)NC(=S)Nc1ccccc1Br	hERG rescue 5.0
COc1ccc([N+](=O)[O-])cc1NS(=O)(=O)c1ccc(C(=O)N2CCCC2)cc1	none (no result: KCNQ1 act, hERG rescue, Kir21 inh, KCNQ1 block, KCNK9 block)
O=C(CSC(=O)c1ccccc1)Nc1ccccc1F	none (no result: KCNQ1 act, hERG rescue, Kir21 inh, KCNQ1 block, KCNK9 block)
CC1=C(C(=O)OC2CCCC2)C(c2ccc(C)o2)C2=C(CC(c3cccs3)CC2=O)N1 (centres undefined)	KCNQ1 block 8
CC(=O)N1CCc2c(sc(NC(=O)Cc3ccc(C)cc3C)c2C#N)C1	none
O=C(Nc1ccccc1Cc1ccccc1)c1ccccc1NS(=O)(=O)c1ccc(Cl)s1	KCNQ1 block 8
COc1ccccc1NS(=O)(=O)c1ccc(-c2cnc(C3CC3)o2)cc1	none
CC(=O)OCC1CC(COC(C)=O)C(COC(C)=O)CC1COC(C)=O (centres undefined)	none (no result: KCNQ1 act, hERG rescue, Kir21 inh, KCNQ1 block, KCNK9 block)
Cc1cc(C)cc(C(=O)NC(CC(N)=O)c2ccc(N3CCCCCC3)c([N+](=O)[O-])c2)c1 (centres undefined)	KCNQ1 block 7
CC(=O)c1c(OC(=O)c2ccc(C)cc2)c2ccccc2n1C	KCNK9 block -7.2
COc1cccc(C(C)NC(=O)Nc2cc(Cl)ccc2OC)c1 (centres undefined)	none
COc1ccc(N2CCN(C(=O)Nc3ccccc3C)CC2)cc1	none
CN1CCCC(OC(=O)c2cccc(Cl)c2)C1 (centres undefined)	none
COCC(C)NC(=O)C(C)N1c2cccc3cccc(c23)S1(=O)=O (centres undefined)	none
COc1ccc(-c2c(C)c3ccc(OCC(C)=O)cc3oc2=O)cc1	hERG rescue 5.7 (no result: KCNK3 inh)
CC(C)(c1ccccc1)c1ccc(OCC(O)CNC2CCN(Cc3ccccc3)CC2)cc1 (centres undefined)	Kir21 inh -4.9, KCNQ1 block 8, KCNK9 block -7.5
COc1cc(/C=C/c2nc(N)nc(-c3ccccc3O)n2)cc(OC)c1OC	KCNK9 block -7.7
CC(=O)Nc1ccc(S(=O)(=O)NC(C)CCc2ccccc2)cc1 (centres undefined)	none
CCOP(=O)(OCC)C(NCc1ccccc1)c1ccc(Br)cc1 (centres undefined)	Kir21 inh -4.26
Cc1[nH]n(-c2ccccc2)c(=O)c1/C=N/NC(=O)c1ccc(O)cc1O	none
CCCC(C(=O)Nc1ccc(S(=O)(=O)Nc2nccs2)cc1)c1ccccc1 (centres undefined)	none (no result: KCNQ1 act, hERG rescue, Kir21 inh, KCNQ1 block, KCNK9 block)
OC(CCN1CCOCC1)c1ccccc1 (centres undefined)	hERG rescue 9.3
COc1cccc(CN(C)C(=O)c2cccc(S(=O)(=O)N3CCN(c4ccccc4)CC3)c2)c1OC	none (no result: KCNQ1 act, hERG rescue, Kir21 inh, KCNQ1 block, KCNK9 block)
COc1ccc(NC(=O)c2ccc(COCC(F)(F)C(F)F)cc2)cc1	hERG rescue 12.6
